The source of these data is ChEMBL document CHEMBL4819034, “Tricyclic-Carbocyclic RORγt Inverse Agonists-Discovery of BMS-986313” (J Med Chem, 2021).

Data set [1] concerns Mus musculus. Put plainly: Protection against imiquimod-induced C57BL/6 mouse model of psoriasis assessed as inhibition of skin thickening at 20 mg/kg, po BID for 7 days and measured every day for 8 days relative to control. The following applies: C57BL/6, po, 168 h, time 7 day. The format is functional.
Data set [2] in a line: Clearance in cynomolgus monkey at 1 mg/kg, iv. The format is ADME, organism-based, Macaca fascicularis. The following applies: in vivo. In short, it runs like this:
(§1)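 Single-dose PK, IV and PO. Doses: mouse and rat 2 mg/kg IV / 4 mg/kg PO; dog and cyno 1 mg/kg IV, with 1 or 2 mg/kg PO.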

Data set [3] in a line: Half life in mouse liver microsomes. In kind it is ADME, Microsome. In short, it runs like this:
(§2)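 Liver microsome half-life (min) measured in human, mouse, rat, dog and cyno liver microsomes.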

Data set [4] can be described thus: Protein binding in human assessed as unbound fraction. The format is ADME.
Data set [5] relates to Mus musculus. Put plainly: Protection against recombinant human IL23-induced acanthosis C57BL/6 mouse model assessed as reduction in IL-17A mRNA levels at 3 mg/kg, po BID BID for 10 days by qRT-PCR analysis relative to control. In kind it is functional. Further details: scale not given: the % may be the effect or the level left. The following applies: time 10 day. In short, it runs like this:
(§3)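 In the IL-23 ear-injection model in C57BL/6 mice with BID oral dosing, ear tissue was collected from all animals at study end on day 10. IL-17A and IL-17F mRNA expression was quantified by qPCR and compared with the placebo arm.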

A short description of data set [6]: Oral bioavailability in mouse at 4 mg/kg. In kind it is ADME, organism-based. The following applies: in vivo. In short, it runs like this: as §1
The subject of data set [7] is Mus musculus. As to the kind of experiment: Protection against recombinant human IL23-induced acanthosis C57BL/6 mouse model assessed as reduction in IL-17A mRNA levels at 15 mg/kg, po BID BID for 10 days by qRT-PCR analysis relative to control. The format is functional. More on the design: scale not given: the % may be the effect or the level left. The following applies: time 10 day. In short, it runs like this:
as §3

Data set [8] in a line: Half life in cynomolgus monkey liver microsomes. In kind it is ADME, Macaca fascicularis, Microsome. In short, it runs like this:
as §2

A short description of data set [9]: Clearance in mouse at 2 mg/kg, iv. The format is ADME, organism-based. The following applies: in vivo. In short, it runs like this: as §1
The nature of data set [10]: Oral bioavailability in dog at 2 mg/kg. The format is ADME, organism-based, Canis lupus familiaris. To be noted: in vivo. In short, it runs like this:
as §1

A further data set concerns the target Cytochrome P450 2D6 (Homo sapiens, UniProt P10635). Put plainly: Inhibition of CYP2D6 (unknown origin). In kind it is ADME.
Data set [11] addresses T1, Nuclear receptor ROR-gamma (Mus musculus, UniProt P51450).
T1 sequence (P51450 whole entry): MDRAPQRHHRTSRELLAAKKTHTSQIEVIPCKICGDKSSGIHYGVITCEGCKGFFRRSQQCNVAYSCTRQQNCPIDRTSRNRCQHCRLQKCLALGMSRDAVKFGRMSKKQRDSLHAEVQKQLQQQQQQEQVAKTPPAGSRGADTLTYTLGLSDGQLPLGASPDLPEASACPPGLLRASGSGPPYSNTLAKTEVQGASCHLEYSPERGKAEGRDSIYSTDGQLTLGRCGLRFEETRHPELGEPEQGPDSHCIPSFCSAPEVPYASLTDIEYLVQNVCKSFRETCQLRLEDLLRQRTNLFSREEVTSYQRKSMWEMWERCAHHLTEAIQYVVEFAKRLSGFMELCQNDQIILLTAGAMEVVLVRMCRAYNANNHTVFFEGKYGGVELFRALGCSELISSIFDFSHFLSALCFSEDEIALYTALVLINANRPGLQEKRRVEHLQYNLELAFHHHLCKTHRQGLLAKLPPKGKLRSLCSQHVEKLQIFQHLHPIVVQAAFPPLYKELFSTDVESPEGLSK
Put plainly: Inverse agonist activity at RORgammat in mouse Th17 cells assessed as inhibition of CD3/CD28/IL-1/IL-23-induced IL-17A production measured after 24 hrs by AlphaLISA assay. In kind it is cell-based.

Data set [12] is described as follows: Metabolic stability in human liver microsomes assessed as parent compound remaining. In kind it is ADME, Microsome. In short, it runs like this: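 Test compound at 0.5 μM initial concentration incubated with human, mouse or rat liver microsomes (protein 1 mg/mL). Metabolic stability reported as percent of parent compound remaining after incubation.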
Data set [13] in a line: Half life in rat liver microsomes. The format is ADME, Microsome. In short, it runs like this:
as §2

Data set [14] is described as follows: Permeability across apical to basolateral membrane in human Caco-2 cells. In kind it is ADME, cell-based. The following applies: read-out: permeability. In short, it runs like this:
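Caco-2 monolayer permeability, apical-to-basolateral direction (Pc, nm/s). An efflux ratio is also reported.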

Data set [15] deals with Mus musculus. Put plainly: Protection against recombinant human IL23-induced acanthosis C57BL/6 mouse model assessed as reduction in IL-17F mRNA levels at 3 mg/kg, po BID BID for 10 days by qRT-PCR analysis relative to control. The format is functional. Further details: scale not given: the % may be the effect or the level left. The following applies: time 10 day. In short, it runs like this: as §3

The subject of data set [16] is Mus musculus. Put plainly: Protection against recombinant human IL23-induced acanthosis C57BL/6 mouse model assessed as reduction in IL-17F mRNA levels at 15 mg/kg, po BID BID for 10 days by qRT-PCR analysis relative to control. The format is functional. More on the design: scale not given: the % may be the effect or the level left. To be noted: time 10 day. In short, it runs like this: as §3

Data set [17] has as its target T2, Oxysterols receptor LXR-alpha (Homo sapiens, UniProt Q13133).
T2 sequence (Q13133 whole entry): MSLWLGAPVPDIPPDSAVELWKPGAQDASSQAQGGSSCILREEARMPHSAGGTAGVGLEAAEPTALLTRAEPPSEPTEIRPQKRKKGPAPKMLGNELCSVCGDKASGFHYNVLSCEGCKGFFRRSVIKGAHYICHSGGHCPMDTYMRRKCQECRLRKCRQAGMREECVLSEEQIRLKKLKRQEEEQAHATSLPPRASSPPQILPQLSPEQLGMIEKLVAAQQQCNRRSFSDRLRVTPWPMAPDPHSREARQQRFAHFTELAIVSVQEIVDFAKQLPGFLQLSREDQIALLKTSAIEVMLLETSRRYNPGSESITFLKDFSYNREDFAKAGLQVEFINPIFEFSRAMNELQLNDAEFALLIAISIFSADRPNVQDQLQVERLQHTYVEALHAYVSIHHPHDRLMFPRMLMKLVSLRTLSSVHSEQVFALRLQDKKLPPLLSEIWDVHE
Put plainly: Inverse agonist activity at LXRalpha (unknown origin).

Data set [18] addresses T3, Oxysterols receptor LXR-beta (Homo sapiens, UniProt P55055).
T3 sequence (P55055 whole entry): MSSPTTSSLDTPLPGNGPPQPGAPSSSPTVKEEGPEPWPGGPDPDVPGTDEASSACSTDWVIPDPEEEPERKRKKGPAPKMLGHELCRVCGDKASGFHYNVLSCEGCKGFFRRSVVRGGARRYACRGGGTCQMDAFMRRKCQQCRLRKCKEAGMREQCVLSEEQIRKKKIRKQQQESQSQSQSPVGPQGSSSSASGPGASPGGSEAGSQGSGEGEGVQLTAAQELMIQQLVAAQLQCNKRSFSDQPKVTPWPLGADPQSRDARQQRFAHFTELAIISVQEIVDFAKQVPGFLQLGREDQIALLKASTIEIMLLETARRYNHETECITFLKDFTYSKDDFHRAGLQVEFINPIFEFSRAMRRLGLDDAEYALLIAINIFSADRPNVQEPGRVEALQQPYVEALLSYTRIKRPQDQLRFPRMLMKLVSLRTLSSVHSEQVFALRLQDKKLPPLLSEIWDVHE
Put plainly: Inverse agonist activity at LXRbeta (unknown origin).

The subject of data set [19] is Mus musculus. As to the kind of experiment: Protection against recombinant human IL23-induced acanthosis C57BL/6 mouse model assessed as inhibition of ear thickening at 15 mg/kg, po BID for 10 days and measured every other day relative to control. In kind it is functional. The following applies: C57BL/6, po, 240 h, time 10 day. In short, it runs like this: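 IL-23 ear-injection acanthosis model in C57BL/6 mice with BID oral dosing. Ear thickness % change was recorded every other day, before each next injection, from a day 0 baseline. Inhibition of ear thickening was calculated against the placebo arm from the area under the curve over the study duration.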

Cytochrome P450 2D6, sequence (P10635 whole entry): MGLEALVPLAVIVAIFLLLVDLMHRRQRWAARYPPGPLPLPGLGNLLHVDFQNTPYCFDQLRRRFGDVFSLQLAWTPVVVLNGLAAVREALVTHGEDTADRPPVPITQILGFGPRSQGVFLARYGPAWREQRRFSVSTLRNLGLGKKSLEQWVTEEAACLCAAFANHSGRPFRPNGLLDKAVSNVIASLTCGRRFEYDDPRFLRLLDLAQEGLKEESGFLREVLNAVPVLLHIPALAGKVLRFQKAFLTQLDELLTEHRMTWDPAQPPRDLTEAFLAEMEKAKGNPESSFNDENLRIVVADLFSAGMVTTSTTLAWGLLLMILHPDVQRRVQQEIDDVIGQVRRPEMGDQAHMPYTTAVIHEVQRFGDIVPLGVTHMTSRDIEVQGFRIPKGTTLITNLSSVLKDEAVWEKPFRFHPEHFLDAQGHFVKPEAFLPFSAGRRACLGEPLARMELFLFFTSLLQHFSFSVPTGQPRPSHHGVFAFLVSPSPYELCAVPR

Turning to `CC(C)(O)C(=O)N[C@@H]1CC[C@@]2(S(=O)(=O)c3ccc(F)cc3)c3ccc(C(F)(C(F)(F)F)C(F)(F)F)cc3CC[C@@H]12`, the inhibition in vivo at 20 mg/kg in the data set with Mus musculus [1] is 57.7%. The results for the clearance in data set [2] and in [9] were 2.7 mL/min/kg and 3.7 mL/min/kg, respectively. Also, the half-life in data set [3], in data set [8] and in data set [13] was 2 h each time. For the same compound, the fraction unbound in [4] worked out at 0.005. Moreover, the Activity in the data set with Mus musculus [5] was 2.7%; in the data set with Mus musculus [7], 71.6%; in the data set on Mus musculus [15], 13.7%; in the data set on Mus musculus [16], 79.6%. The bioavailability in data set [6] was 100%; in [10], 83%. Besides, the 50% inhibitory concentration (IC50) against Cytochrome P450 2D6 came out at 20 µM. For the same compound, the 50% effective concentration (EC50) is 0.0027 µM in data set [11], over 5 µM in data set [17] and over 5 µM in data set [18]. Further, in [12], the Stabilty stood at 100%. In addition, in [14], the Papp A→B came out at 10.6 ×10⁻⁶ cm/s. In the data set with Mus musculus [19], the inhibition in vivo at 15 mg/kg is 66.8%.
